Test results reported in publication PMC7549103 (ACS Medicinal Chemistry Letters, 2020).
pEC50: −log10 of the molar value.

Experiments:
[1] = eLogD7.4; assay type: physicochemical; settings: pH 7.4
[2] = Retest of activity over time; assay type: physicochemical
[3] = tested on: MOLT-4 cells; test: Cellular viability assay, MOLT-4 cells; assay type: cell-based, human
Outline: (§1)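 MOLT-4 is used as the BCL-XL-dependent human cancer cell line, and RS4;11 as the BCL-2-dependent line. Test compounds were tested in both lines in parallel.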

[4] = Single dose pharmacokinetics in rats; assay type: in vivo, Sprague-Dawley rats; settings: rat, single oral dose of 5 mg/kg
[5] = tested on: RS4;11 cells; test: Cellular viability assay, RS4; assay type: cell-based; settings: Homo sapiens, RS4-11, 48 h, read-out: RS4;11 EC50
Outline: as §1

[6] = target: GST-BCL-XL (Homo sapiens, UniProt Q07817); assay type: binding; settings: BCL-XL TR-FRET Ki ratio
[7] = tested on: MOLT-4 cells; settings: cytochrome c release, caspase-3/-7 activation, Annexin-V staining; cited from earlier work

Sequence of GST-BCL-XL (Q07817 whole entry): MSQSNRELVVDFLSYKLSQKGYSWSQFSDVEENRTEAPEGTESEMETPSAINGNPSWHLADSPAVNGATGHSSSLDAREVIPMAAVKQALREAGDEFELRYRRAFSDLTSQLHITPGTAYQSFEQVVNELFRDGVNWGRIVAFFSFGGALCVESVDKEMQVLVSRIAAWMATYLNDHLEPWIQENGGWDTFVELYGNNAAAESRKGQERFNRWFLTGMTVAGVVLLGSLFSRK

Structure (SMILES): O=C(O)c1csc(N2CCc3cccc(C(=O)Nc4nc5ccccc5s4)c3C2)n1 [Compound 2]
- eLogD7.4 [1]: 3.02

Structure (SMILES): O=C(O)c1cccc(N2CCc3cccc(C(=O)Nc4nc5ccccc5s4)c3C2)n1 [Compound 3]
- chromatographic logD [1]: 2.85

Structure (SMILES): O=C(Nc1nc2ccccc2s1)c1cccc2c1CN(c1ccc(-c3ccn(Cc4ccccc4)c3)c(C(=O)O)n1)CC2 [Compound 5]
- stability on storage (activity upon retest over time) [2]: lost activity upon retest over time

Structure (SMILES): O=C(Nc1nc2ccccc2s1)c1cccc2c1CN(c1ccc(-c3cnn(Cc4ccccc4)c3)c(C(=O)O)n1)CC2 [Compound 6]
- pEC50 ([3]; Homo sapiens, MOLT-4, 48 h, read-out: MOLT-4 EC50, 10% HS, 48 hours): < 5.30

Structure (SMILES): Cc1c(-c2ccc(N3CCc4cccc(C(=O)Nc5nc6ccccc6s5)c4C3)nc2C(=O)O)cnn1Cc1ccccc1 [Compound 10]
- Cmax-coverage (total drug exposure) of the cellular EC50 [4]: approximately 3 fold
- pEC50 [5]: < 5.30
- activity in cells (in words) ([3]; MOLT-4 (and RS4;11) cells, 10% human serum): low micromolar activity

Structure (SMILES): Cc1nn(Cc2ccccc2)c(C)c1-c1ccc(N2CCc3cccc(C(=O)Nc4nc5ccccc5s4)c3C2)nc1C(=O)O [Compound 11]
- improvement in target affinity relative to parent 6 [6]: ~11 fold

Structure (SMILES): Cc1c(-c2ccc(N3CCc4cccc(C(=O)Nc5nc6ccccc6s5)c4C3)nc2C(=O)O)cnn1CC12CC3CC(CC(C3)C1)C2 [Compound 13]
- mechanism-based effects in MOLT-4 cells [7]: disrupted BCL-XL:BIM complexes and induced classical features of apoptosis
- in vitro efficacy against MOLT-4, fold more potent than A-1155463 (1) ([3]; 10% HS): 20 fold
